NR3A LBD binder: NR3A (human) ligand-binding domain modulation | NR3A LBD differential scanning fluorimetry, Tm shift; 0% = protein alone, 100% = glycine-bound protein | Tm shift relative to glycine control, % at 25 µM | 2.5% of 340,000 active;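 active = melting temperature shift of at least 10% of the positive control shift, at one fixed dose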
CSC inhib: cancer stem cell inhibition | cancer stem cell-like cells viability, luminescence | inhibition, % at 7.5 µM | 1.1% of 300,000 active; in the data active = inhibition above about 75%; inconclusive = no clear call, values can overlap the other calls; tested in HMLE shEcad cells
CHOP inh: blocks CHOP induction under ER stress. CHO-K1 CHOP-promoter luciferase, tunicamycin-induced, 15-18 h. inhibition, % at 10 µM. 3.8% of 220,000 active. AID 2732;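 active = compounds that reduced the stress-induced luciferase reporter signal by more than about 70% of percent inhibition, limit read from the data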;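 also: 0% = tunicamycin plus vehicle and 100% = wells without tunicamycin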
T cruzi inh: T. cruzi replication inhibition; T. cruzi beta-gal in NIH3T3, luminescence, 90 h; inhibition, % (concentration not given with the values); 1.4% of 300,000 active; AID 1885;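 active = mean inhibition across valid replicates above about 55%, limit read from the data; inconclusive = mean below that limit but half or more replicates reach it; inactive = mean below it, under half of replicates reach it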;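 also: signal also drops with host cell toxicity which is not excluded here; 0% = plate median of DMSO wells and 100% = zero luminescence signal; higher percent means less beta-gal luminescence so fewer parasites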
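System: mouse NIH/3T3 fibroblasts infected with β-gal-expressing T. cruzi Tulahuen C4 / Input: NIH/3T3 cells, 5,000 per well / Buffer or medium: Low-serum DMEM with 2% FBS / Probe or stimulus: 5000 reporter trypomastigotes per well / Schedule: ≥90 h infection period, 3 h prior cell attachment / Measured by: GalScreen luminescence, 60 min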
Beta apoptosis: blocks beta cell apoptosis | INS-1E cytokine-induced death, ATP luminescence, 48 h; percent of positive-control rescue, neutral wells zero | 0.8% of 300,000 active | protection from apoptosis, % (test concentration not listed);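 active = Every replicate reaches about 75%, or at least half do and their mean reaches it too, limit read from the data; inconclusive = At least half of replicates reach the limit but their mean does not; inactive = Under half of replicates reach the limit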;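 also: 0% = cytokine-treated negative control wells and 100% = positive control rescue; higher means more ATP so stronger rescue from cytokine killing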
PREPL inh: inhibits the human prolyl oligopeptidase-like enzyme | Q4J6C6 | recombinant PREPL, fluorescence polarization activity-based probe | inhibition, % at 5.96 µM | 0.68% of 320,000 active; in the data active = inhibition above about 43%;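 also: 0% = enzyme with DMSO and 100% = wells lacking enzyme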
Numbers without * were called inactive; u = inconclusive; x = no result shown. A selection: hits, their analogues and other compounds. The true share with any hit is near 6.7%.

SMILES	NR3A LBD binder	CSC inhib	CHOP inh	T cruzi inh	Beta apoptosis	PREPL inh
Cc1c(C(=O)OCC(=O)Nc2cccc(S(N)(=O)=O)c2)oc2c1ccc1ccccc12	15*	4	34	3	-9	-19
COc1ccc(-c2csc3ncnc(N4CCN(c5cccc(OC)c5)CC4)c23)cc1	0	18	x	37	3	4
O=C(O)c1cc(N2C(=O)C3C4C=CC(C4)C3C2=O)ccc1N1CCOCC1 (configuration not stated)	-1	0	1	-10	-6	-2
CCOC(=O)C1=C(c2ccccc2)N=c2s/c(=C\c3cc(OC)c(OC)c(OC)c3)c(=O)n2C1c1cccs1 (configuration not stated)	-1	-4	-19	63*	-3	-2
COc1ccccc1-n1cc(-c2ccccc2)c2c(=S)nc[nH]c21	-4	61	x	-37	-2	7
O=C(c1ccccc1)N1CCN(Cc2c[nH]c3ccccc23)CC1	1	-4	36	4	-1	-1
COc1ccccc1/C=N/NC(=O)C(=O)Nc1ccccc1OC(F)(F)C(F)F	-22	-5	13	-18	1	-1
CC(C)(C)NC(=O)CN(Cc1ccc2c(c1)OCO2)C(=O)CNS(=O)(=O)c1ccccc1	-3	6	x	-7	-1	8
Cn1c(NC(=O)/C=C/c2ccc(Cl)c(Cl)c2)cc(=O)n(C)c1=O	16*	-17	-65	9	2	0
COc1cc(/C=C/c2ccc3cccc(OC)c3n2)c(OC(C)=O)c([N+](=O)[O-])c1	9	78*	38	17	20	11
COc1ccc(CNc2ncnc3sccc23)cc1	1	2	x	-31	75*	4
O=C(Cc1ccc(Br)cc1)Nc1ncc([N+](=O)[O-])s1	4	8	47	60*	28	20
O=C(Cc1ccccc1[N+](=O)[O-])NCC(O)c1ccc2c(c1)OCO2 (configuration not stated)	0	x	x	x	x	x
CC1CCCC(NC(=O)CCC(=O)NCc2ccccc2)C1C (configuration not stated)	0	-2	x	0	x	-4
CCN1C[C@@H]2[C@@H]3C(=O)N(Cc4ccccc4)C(=O)[C@@H]3[C@](Cc3ccccc3)(C1=O)N2C(=O)c1ccc(C)cc1	6	x	x	x	x	x
O=C(Cn1cnc2cc([N+](=O)[O-])ccc2c1=O)NCCc1ccc(Cl)cc1	-4	-7	18	64*	-4	10
c1cncc(Nc2nc(-c3cccnc3)cs2)c1	0	-3	31	29	-10	18
Cc1ccc(N=Nc2ccc(O)c3ncccc23)cc1C	-6	1	92*	66*	-6	4
COc1ccc(C(=O)N2CCN(Cc3cn[nH]c3-c3ccc(OC)cc3F)CC2)cc1	48*	-8	17	-15	-3	7
C/C=C/c1ccc(OCCCCOc2ccccc2C(C)=O)c(OC)c1	18*	51	61	-3	1	3
COc1ccccc1OC(C)C(=O)N(Cc1ccco1)C1CCS(=O)(=O)C1 (configuration not stated)	2	-10	x	-3	0	5
CCOc1ccc(/C=N/Nc2ccc(Cl)nn2)c(O)c1	-2	15	x	-2	119*	-12
O=C(c1ccc(F)cc1)n1ccc(-c2cnc(-c3ccccc3)s2)n1	0	0	48	-7	-7	6
Cc1ccc(S(=O)(=O)N2CCCCC2)cc1NC(=O)Cn1cnc2c1c(=O)n(C)c(=O)n2C	1	x	x	x	x	x
COc1cccc(/C=N/Nc2nc3ccccc3[nH]2)c1OC	0	1	-29	-6	x	24
SMILES	NR3A LBD binder	CSC inhib	CHOP inh	T cruzi inh	Beta apoptosis	PREPL inh
CC(C)c1cc(-c2cc(-c3ccccc3)on2)nc(NC2CCCC2)n1	-6	85*	24	11	7	5
COc1ccccc1S(=O)(=O)Cc1ccc(C(=O)NC(C)c2ccc3c(c2)OCCO3)o1 (configuration not stated)	-1	-2	19	0	-1	3
O=C(CSc1nc(-c2ccc(F)cc2)cs1)Nc1ccccn1	13*	4	13	-4	3	-5
CC(C)(C)C(=O)NCCN1CCN(C(=O)C(C)(C)C)CC1	673*	-12	3	-5	1	4
Cc1ccc(NC(=O)CSc2ncnc3ccccc23)cc1S(=O)(=O)N1CCCCCC1	-1	13	70*	-6	-3	10
O=C(Nc1ccc(F)c(Cl)c1)c1cncs1	-2	6	x	-8	x	8
CCCc1nc2ccccc2c(C(=O)OC(C)C(=O)NCc2ccc3c(c2)OCO3)c1CC (configuration not stated)	-7	15	18	17	7	-62
CCOC(=O)c1c(NC(=O)Cn2nnc3ccccc32)sc2c1CCC(C)C2 (configuration not stated)	-3	20	49	16	7	-1
C[C@@H](NC(=O)c1[nH]cnc1C(=O)Nc1ccon1)c1ccccc1	0	29	x	x	-3	-12
CCCCNS(=O)(=O)c1ccc(NC(=O)C(Sc2ccccc2)c2ccccc2)cc1 (configuration not stated)	21*	53	36	43	11	-10
COc1cc(/C=N/NC(=O)c2cc(-c3cccn3C)n[nH]2)cc(OC)c1OC	-27	-6	-1	5	35	20
Cc1oc2cc(OC(C)C(=O)O)ccc2c(=O)c1Oc1ccccc1 (configuration not stated)	-1	-15	-7	-3	-6	1
CCOC(=O)c1ccc(NC(=O)Cn2ncc(Cl)c(Cl)c2=O)cc1	2	90*	108*	56*	8	-5
Cc1ccc([N+](=O)[O-])cc1NC(=O)CN(C(=O)c1ccccc1Cl)C1CCCCC1	-13	-5	32	12	-1	-9
Cc1ccc(NC(=O)CCOc2ccccc2C)cc1F	-6	-3	71*	8	0	-45
O=C(Nc1ccn(Cc2ccccc2F)n1)c1ccc(COc2cccc(Br)c2)cc1	-10	48	10	35	0	-20
NC(=O)CC(NC(=O)Cc1ccc(Br)cc1)c1ccc(NCc2ccc(F)c(F)c2)c([N+](=O)[O-])c1 (configuration not stated)	-2	57	76*	6	-1	-39
N#CCC(=O)N/N=C/c1cc(-c2ccccc2)n(-c2ccc(Cl)cc2)c1-c1ccccc1	1	52	22	60*	109*	11
CCCc1[nH]n(-c2ccc([N+](=O)[O-])cc2)c(=O)c1C=NCCc1ccc(OC)c(OC)c1	-1	24	19	12	3	16
CCCN(C(=O)CSc1nc2ccccc2n1CC)C1CCS(=O)(=O)C1 (configuration not stated)	0	-1	x	-8	-2	2
COc1ccc(Cc2nc(-c3ccc(NC(=O)c4cccnc4)cc3)no2)cc1	-2	13	23	-17	107*	8
Cc1cccc(C)c1NC(=O)CSc1nc(COc2ccccc2)nc2ccccc12	-5	x	88*	1	x	0
Cc1cc(C)c2c(CC(=O)NN(C)C)coc2c1	-1	x	9	1	-6	8
COc1ccc(-c2cc(-c3cc(C)ccc3O)[nH]n2)cc1	14*	0	-28	-8	x	24
CC(C)(C)NC(=O)CSc1nc2[nH]ncc2c(=O)[nH]1	-1	-10	13	-5	-1	4
COc1ccc(/C=C/c2nc3cc(-c4ccccc4)ccc3o2)cc1O	17*	102*	43	-7	3	23
COc1ccc(C2CC(=O)C3=C(C2)Nc2ncnn2C3c2ccccc2C)c(OC)c1 (configuration not stated)	7	x	-23	61*	-11	-16
COc1ccc(-c2nc(N)ncc2Oc2ccccc2Br)c(O)c1	-3	-4	88*	13	-2	-6
COc1ccc(CCNCc2ccc(OCC(=O)N3CCCCC3)c(OC)c2)cc1OC	0	-16	-15	57*	0	-8
Cc1nc(-c2ccccn2)nc(N(C)c2ccccc2)c1Cl	1	x	x	59*	x	0

Screening data: PubChem BioAssay, several laboratories
